Compound activity (PubChem)
TAAR1 antagonist – human TAAR1 antagonism | CHO RD-HGA16 TAAR1, Fluo-8 calcium fluorescence, antagonist | hit rate 1.5% among 360,000 | inhibition, % at 3 µM | Q96RJ0;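 active means inhibition above a per-plate cutoff, the mean inhibition of test compounds on that plate plus 3 SD, cut at about 49% in these data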;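 further: 0% = DMSO plus EC80 beta-PEA response and 100% = DMSO alone without agonist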
Target sequence (Q96RJ0 whole entry, looked up): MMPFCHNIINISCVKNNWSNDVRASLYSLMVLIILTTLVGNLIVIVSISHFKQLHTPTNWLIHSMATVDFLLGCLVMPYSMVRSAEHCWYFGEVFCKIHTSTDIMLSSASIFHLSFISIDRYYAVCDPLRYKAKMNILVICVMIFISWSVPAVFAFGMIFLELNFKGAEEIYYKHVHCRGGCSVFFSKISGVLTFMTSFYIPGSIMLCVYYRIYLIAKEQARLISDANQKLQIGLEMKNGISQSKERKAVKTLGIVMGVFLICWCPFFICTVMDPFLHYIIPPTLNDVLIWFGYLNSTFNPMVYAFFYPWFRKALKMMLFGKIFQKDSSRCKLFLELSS
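System: RD-HGA16 CHO cells with stable hTAAR1 and Gα16 | Probe or stimulus: EC80 β-phenethylamine stimulus | Dosing: 3 µM, single point | Times: Dye loading 75 min at 37 °C, then 30 min room temperature | Measured by: Fluo-8 calcium-sensitive fluorescence | Read-out basis: % inhibition of agonist calcium response | Replicates: n of 1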
CRFBP-R2 block – CRF-BP/CRF-R2 complex antagonism. inhibition, % at 11.8 µM. AID 588475. hit rate 0.59% among 350,000. HEK293 CRF-R2/CRF-BP, CRF-induced calcium fluorescence;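 active means inhibition of the ligand-induced calcium signal above about 50% at the single tested concentration, limit read from the data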
ANO1 activ – activates or potentiates the mouse TMEM16A chloride channel; Q8BHY3; HEK293 TMEM16A/YFP-H148Q/I152L, iodide quench fluorescence; stronger effect = lower value; hit rate 0.3% among 340,000; B-score at 10 µM;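 active means fluorescence-ratio B-score plate-corrected deviation score at least 3 library SD below zero, with starting fluorescence score within 5 deviations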;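 further: channel opened by trigger with iodide after compound preincubation; score built on the fluorescence ratio of max minus min over baseline; more negative score means more quench and so TMEM16A activation or potentiation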
TMEM16A inh – blocks the mouse calcium-activated chloride channel TMEM16A. HEK293 TMEM16A/YFP iodide influx fluorescence, ionomycin. Q8BHY3. normalized B-score (activity score, 25-100; higher = stronger inhibition) at 10 µM. AID 588511. hit rate 1.2% among 310,000;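 active means ratio plate-corrected score three or more library SD toward inhibition, starting fluorescence score within five deviations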;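 further: score derived from kinetic fluorescence span divided by baseline fluorescence per well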
CRFR2-BP ag – CRF-BP/CRF-R2 complex agonism | AID 588473 | HEK293 CRF-R2/CRF-BP, calcium dye fluorescence (FLIPR); percent of saturating CRF peptide response | activation, % at 13.2 µM | hit rate 0.46% among 350,000;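 active means activation of at least 50%, plus an integration ratio under a set limit after plate pattern correction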;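 further: plate controls were neutral control wells without compound for no effect and CRF at EC100 for full effect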
TAAR1 ag – agonists of human TAAR1; Q96RJ0; CHO RD-HGA16 TAAR1, Fluo-8 calcium fluorescence; vehicle wells 0%, saturating PEA agonist 100%; activation, % at 3 µM; hit rate 0.99% among 360,000;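 active means activation above the mean activation of all test compounds in the run plus 3 SD, cut at about 38% in these data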
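Benchmarks: low control DMSO, high control PEA (EC100); System: CHO RD-HGA16 cells carrying human TAAR1 plus Gα16; Detection: Fluo-8 fluorescence, 5 s baseline then 140 s kinetic read; Schedule: 17-24 h plating, Fluo-8 75 min 37 °C, 30 min RT; Read-out basis: % activation from peak over basal fluorescence ratio, DMSO-to-PEA scaled.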
TMEM16A reconf – TMEM16A (mouse) chloride channel inhibition, re-confirmation | AID 652189 | inhibition, % at 10 µM | shares compounds with TMEM16A inh | HEK293 TMEM16A/YFP-H148Q, iodide quench fluorescence; ionomycin added to raise cell calcium | hit rate 39% among 2,300;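 active means mean duplicate percent inhibition, scaled so buffer wells are 0 and the reference blocker 100, over three buffer SD above buffer mean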
HEK293 Ca mobil – alters calcium mobilization in TMEM16A HEK293 cells, counter-screen. calcium response (% of ionomycin), % at 10 µM. hit rate 2% among 2,300. shares compounds with TMEM16A inh. AID 652231. TMEM16A/YFP HEK293, Fluo4 calcium mobilization;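 active means duplicate-averaged calcium signal over 20% of the ionomycin maximum, relative to buffer baseline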;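 further: each well's signal is peak minus trough fluorescence divided by its pre-addition baseline; 0% = buffer wells and 100% = ionomycin wells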
Parental YFP cnt – parental YFP-HEK293 iodide quench counter-screen activity; shares compounds with TMEM16A inh; YFP ratio F(max-min)/F0 at 10 µM; 2,300 tested, under 10 active; ionomycin;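 active means yellow fluorescent protein signal ratio exceeding the buffer control mean by over 5 SD of those controls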;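 further: ratio is mean of duplicate wells from kinetic YFP trace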
ClC-1 inh – rat ClC-1 inhibition, TMEM16A specificity screen | 2,300 tested, under 10 active | shares compounds with TMEM16A inh | CHO ClC-1-YFP, iodide influx fluorescence quench; iodide control reads 0, buffer control 100 | ratio percent, % at 10 µM | AID 652236;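 active means duplicate-mean ratio percent above the mean of iodide-only control wells, which defines zero, plus 5 of their SD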;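 further: higher percent means stronger block of ClC-1 iodide influx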
Starred values were filed as active, the others as inactive; i = inactive; / = not tested or not shown. Hits are enriched below; roughly 3.9% of the tested compounds scored in any of these assays.

SMILES | TAAR1 antagonist | CRFBP-R2 block | ANO1 activ | TMEM16A inh | CRFR2-BP ag | TAAR1 ag | TMEM16A reconf | HEK293 Ca mobil | Parental YFP cnt | ClC-1 inh
Cc1cccc(OCc2nnc(N)s2)c1 | -9 | -4 | i | i | 1 | 10 | / | / | / | /
O=C(Nc1ccc(N2CCN(c3ncccc3C(F)(F)F)CC2)nc1)c1cccs1 | 75* | -12 | i | 25* | 0 | 22 | 31%* | i | -1.2 | -4
COc1cc(C(=O)ON=C2C(C)=CC(=O)C=C2C)cc(OC)c1OC | -21 | -21 | i | 100* | 1 | 21 | i | i | -0.94 | 0
Cc1ccc(OC(C)C(=O)N2CC(=O)Nc3ccccc32)cc1 (stereo not given) | 4 | -4 | i | i | 0 | 1 | / | / | / | /
O=C(Nc1ccc(CN2CCOCC2)cc1)c1ccc2ccccc2c1 | 11 | -11 | i | i | 6 | 6 | / | / | / | /
COc1ccc([C@@H]2CC=C(C(=O)O)[C@H](c3ccccc3F)N2S(=O)(=O)c2ccc(C)cc2)cc1OC | -19 | 0 | i | i | 0 | 2 | / | / | / | /
CC(NS(=O)(=O)c1ccc2c(c1)c(=O)n(C)c(=O)n2C)C(=O)NC1CCCCC1 (stereo not given) | -5 | 4 | i | i | 3 | 0 | / | / | / | /
CCOc1cccc(-c2c(C(=O)N/N=C/c3cccnc3)nnn2-c2nonc2N)c1 | -4 | -25 | i | i | -1 | 14 | / | / | / | /
Cc1cc(C)c2cc3c(N)c(C(=O)Nc4c(C)[nH]c(=O)[nH]c4=O)sc3nc2c1 | -1 | 2 | i | i | -1 | 6 | i | 28%* | -1.1 | 10
COc1ccccc1CN=Cc1[nH]c2ccc(Br)c(Cl)c2c1O | -4 | -3 | i | i | 1 | 27 | 16%* | i | -0.9 | -8
Cc1csc2c(N3CCN(C(=O)c4ccc(C(C)(C)C)cc4)CC3)ncnc12 | -19 | 4 | i | 100* | -4 | 0 | 36%* | i | -1.1 | -28
COc1cc(Nc2nc3ccccc3n3nnnc23)cc(OC)c1OC | 23 | -14 | i | i | -4 | 7 | i | i | -0.81 | -4
O=C(C[C@@H]1C/C=C/CC[C@@H](Cc2ccc(F)cc2)C(=O)OCCNC1=O)N[C@H](CO)Cc1ccccc1 | 10 | 4 | i | / | -1 | 19 | / | / | / | /
Cc1nc(C)c(-c2csc(Nc3ccc(F)cc3)n2)s1 | -16 | -3 | i | 25* | -2 | -3 | 21%* | i | -1 | -6
CCCCN(CCCC)CCNC(=O)CNC(=O)c1cccs1 | -19 | -12 | i | 100* | 1 | 10 | i | i | -0.96 | -8
Cn1nc(CC(=O)Nc2ccc(N3CCN(C(=O)OC(C)(C)C)CC3)cc2)c2ccccc2c1=O | 44 | 7 | i | 25* | -1 | 11 | i | i | -1.1 | -12
O=C(C(=O)N1CCCC1)c1c(-c2ccccc2)[nH]c2ccccc12 | 1 | -2 | i | i | 1 | -1 | / | / | / | /
Cc1ccc(SCC(=O)N(Cc2nc(-c3ccccc3)no2)C(C)C)cc1 | 21 | -28 | i | 100* | 2 | 6 | i | i | -1.2 | -5
CCOC(=O)C1(Cc2cccc(F)c2)CCN(CC(O)CO)CC1 (stereo not given) | -14 | -9 | i | i | 5 | 4 | / | / | / | /
COC(=O)c1ccc(C(=O)OC)c(NS(C)(=O)=O)c1 | 28 | -2 | i | 25* | -1 | -2 | i | i | -0.96 | -11
COc1ccc(NS(=O)(=O)c2cc(C(=O)NNC(=O)c3ccncc3)ccc2OC)c(OC)c1 | -23 | -1 | / | / | 2 | 6 | / | / | / | /
Cc1ccc(/C=c2/sc3nnc(-c4ccccc4Cl)n3c2=O)o1 | 11 | -21 | i | i | -1 | -3 | / | / | / | /
O=C(NCc1cccc(Cl)c1)c1cccc(S(=O)(=O)N2CCCCC2)c1 | 4 | 2 | i | / | 1 | 9 | / | / | / | /
C=CCC[C@H](Cc1ccc(F)cc1)C(=O)OC[C@@H](C)NC(=O)[C@H](CC=C)CC(=O)N(CCO)Cc1ccccc1 | 34 | 5 | / | / | -1 | 2 | / | / | / | /
COc1ccccc1CNC(=O)c1nn(-c2ccc(C)cc2)c(=O)c2c1c1ccccc1n2C | 9 | -6 | i | i | 4 | 6 | i | i | -1.3 | -4
SMILES | TAAR1 antagonist | CRFBP-R2 block | ANO1 activ | TMEM16A inh | CRFR2-BP ag | TAAR1 ag | TMEM16A reconf | HEK293 Ca mobil | Parental YFP cnt | ClC-1 inh
O=C(/C=C/c1ccco1)OCc1nnc(-c2ccccc2)o1 | 22 | -5 | i | i | -1 | 6 | / | / | / | /
CCCCCc1c2c(cc(O)c1C(=O)O)OC(=O)c1cc(C(=O)CCCC)c(OC)cc1O2 | 22 | 25 | i | / | 2 | 0 | / | / | / | /
Cc1cc(Cl)ccc1OCC(=O)NNC(=O)c1cccs1 | -12 | -1 | i | i | 0 | 0 | / | / | / | /
CCCCCOC(=O)CSc1nnc(-c2cc(OC)c(OC)c(OC)c2)o1 | 6 | -3 | i | 25* | 1 | 5 | i | i | -1.1 | -9
CC(O)[C@H]1CC[C@H]2[C@@H]3CC[C@H]4C[C@H](O)CC[C@]4(C)[C@H]3[C@H](O)C[C@]12C (stereo not given in full) | 1 | -10 | i | i | 0 | 14 | / | / | / | /
O=C(c1cc2nc(-c3ccc(F)cc3)cc(C(F)(F)F)n2n1)N1CCCCC1c1cccnc1 (stereo not given) | 19 | -15 | i | 100* | -2 | -1 | 22%* | i | -1 | -19
CCc1nnc(NC(=O)C2Cc3ccccc3CN2S(=O)(=O)c2c(C)c(C)cc(C)c2C)s1 (stereo not given) | -25 | -33 | i | 25* | 0 | 6 | i | i | -1 | 6
CCC(C)NC(=O)c1cc(-c2ccc(OC)cc2)on1 (stereo not given) | -18 | -15 | i | i | 17 | 8 | / | / | / | /
c1ccc(-c2ncc(CSc3nncn3-c3ccccc3)s2)cc1 | -7 | 19 | i | i | 1 | 6 | / | / | / | /
COc1ccc(-c2nc3ccc(C)cn3c2NCc2ccc3c(c2)OCO3)cc1 | 32 | -4 | i | i | 1 | 6 | / | / | / | /
